Assay outcomes (PubChem)
PTEN del growth – suppresses growth of cells with PTEN deletion; HCT116 PTEN-null viability, CellTiter-Glo, 60 h; hits give low values; viability, % at 10 µM; 1.2% of 140,000 active; AID 827;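 active = viability at or below a set limit, 4 SD under the median of all tested compounds, cut at about 3.7% in these data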;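 also: PTEN knockout HCT116 line with beta catenin targeted HCT116 as companion control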
PMI act satM6P – increases human PMI activity with near-saturating mannose 6-phosphate. P34949. coupled PMI enzyme assay, resazurin fluorescence, 20 min; hits give high values; 1 = untreated enzyme, 0 = substrate-free blank. activation factor at 20 µM. 0.34% of 190,000 active;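 active = activation factor of 2 or more at 20 µM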
Target sequence (P34949 whole entry, looked up): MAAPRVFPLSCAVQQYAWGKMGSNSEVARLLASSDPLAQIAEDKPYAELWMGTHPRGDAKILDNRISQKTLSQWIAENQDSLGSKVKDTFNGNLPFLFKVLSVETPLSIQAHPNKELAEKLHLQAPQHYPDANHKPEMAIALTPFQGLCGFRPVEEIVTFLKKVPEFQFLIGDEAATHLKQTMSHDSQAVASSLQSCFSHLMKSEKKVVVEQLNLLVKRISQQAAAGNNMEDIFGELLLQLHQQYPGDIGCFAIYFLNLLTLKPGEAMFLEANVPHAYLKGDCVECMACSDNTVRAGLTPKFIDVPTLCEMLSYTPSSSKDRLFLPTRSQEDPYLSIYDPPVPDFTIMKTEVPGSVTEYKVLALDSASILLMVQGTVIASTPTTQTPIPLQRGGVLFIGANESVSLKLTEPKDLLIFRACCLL
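Test system: human phosphomannose isomerase with PGI, G6PDH, diaphorase coupling enzymes / Doses: 20 µM compound, 1% DMSO / Times: enzyme reaction with compound 20 min at room temperature / Measured by: Diaphorase-driven resazurin-to-resorufin fluorescence, excitation 544, emission 590 nm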
bCat KO growth – beta-catenin-lacking colon tumor cell growth suppression; HCT116 beta-catenin knockout viability, CellTiter-Glo, 60 h; hits give low values; viability, % at 10 µM; 1.5% of 140,000 active; AID 818;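 active = viability at or under a set limit, the compound median less 4 SD, cut at about 6% in these data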;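 also: 0% = Hyamine 1622 control at 20 µM and 100% = untreated cell control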
PMI act – activators of human phosphomannose isomerase; P34949; purified human PMI, coupled resazurin fluorescence, 20 min; hits give high values; 1 = vehicle control, 0 substrate-free wells; activation factor at 20 µM; 0.005% of 190,000 active; AID 1214;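 active = activation factor of 2 or more at 20 µM, relative to plate controls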
L major viab – Leishmania major promastigote growth inhibition. Leishmania major promastigotes, resazurin fluorescence viability. inhibition, % at 10 µM. 9% of 200,000 active. AID 1063; in the data active = inhibition above about 50%;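 also: promastigotes grown with compound for 44 hours at 28 °C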
* = called active by the depositor; . = not tested or not shown. This is a sample that favours compounds with a hit; in the whole collection about 9.6% have one here.

SMILES	PTEN del growth	PMI act satM6P	bCat KO growth	PMI act	L major viab
CCN(CC)S(=O)(=O)c1ccc(N/N=C/c2cc(OC)ccc2O)nc1	5	1.2	2.7*	1.1	92*
Nc1nc(Nc2ccccc2)nc2ccccc12	62	1.1	68	1.1	80*
Cc1ccc(C(=O)/C=C/c2cn(CC(O)CN3CCOCC3)c3ccccc23)cc1 (configuration not stated)	46	0.8	37	0.8	53*
COc1ccc(OCCCN2CCCC(C)C2)cc1 (configuration not stated)	109	1	97	1	97*
CN(C)CCCOc1ccc(Cl)cc1Br	83	1	88	0.9	62*
C=CCNC(=O)CC(=O)N/N=C/c1cccc(C)c1	100	1.1	96	1.1	-4
CCNc1nc(NCC)n2c(SC(C(=O)Nc3cc(C)ccc3C)c3ccccc3)nnc2n1 (configuration not stated)	72	1	66	1	15
O=C(Nc1ccc([N+](=O)[O-])cc1Br)c1cccnc1	100	0.9	76	1	54*
O=S(=O)(c1ccc2ccccc2c1)N1CCN(C2Cc3ccccc3C2)CC1	97	1.1	89	0.9	86*
O=C(ONc1ccc(N=NC(=O)c2ccccc2O)cc1)c1ccccc1	18	0.8	37	0.7	0
COc1ccc(NS(=O)(=O)c2cccc(NC(=O)NCCCl)c2)cc1	.	1.1	.	1.2	71*
COc1ccc(C[C@H]2CN3C(=NC[C@@H]3C(C)C)N2CCNC(=O)c2ccc(C)c(Br)c2)cc1	.	1	.	1	99*
Cc1cccc(N(CC(=O)NCc2ccc(F)cc2)C(=O)c2csnn2)c1C	.	0.8	.	0.8	0
Cc1ccc2[nH]c(SCC(=O)N3CCOCC3)nc2c1C	97	1	87	0.9	-6
Cc1ccc(Cn2nc(C)c(NC(=O)CSc3nc4c(c(C(F)(F)F)n3)CCc3ccccc3-4)c2C)cc1	7	1	46	0.9	6
Cc1ccc(C2C(C#N)=C(N)Oc3cc(C)oc(=O)c32)o1 (configuration not stated)	.	.	.	.	100*
Clc1cc(Br)ccc1OCCn1ccnc1	88	1	103	1	28
O=c1[nH]c(N/N=C/c2ccccc2)nc2ccccc12	97	1.1	102	1	58*
COc1ccc(-c2cc(-c3cccs3)c(C#N)c(SCC(=O)NCc3ccccc3)n2)cc1	42	1.2	43	1.1	2
O=S(=O)(Cc1ccccc1)NCC1CCCN(Cc2ccc3nonc3c2)C1 (configuration not stated)	.	0.9	.	1	93*
COc1cccc(N(C(=O)Cn2nnc(-c3ccc(Cl)cc3)n2)C(C(=O)NCC2CCCO2)c2ccc(C)cc2)c1 (configuration not stated)	.	1	.	1	-4
CC(=O)NNC(=S)NC(=O)c1cccc([N+](=O)[O-])c1	94	0.7	95	0.4	68*
CC(=O)c1cccc(OCC(=O)c2cc(C)n(-c3cc(C)on3)c2C)c1	42	1	23	1.1	2
C=CCn1c(SC)nc2sc3c(c2c1=O)CCc1ccccc1-3	73	0.9	78	1.1	54*
O=C(Nc1cccc(C(F)(F)F)c1)c1ccccc1NC(=O)C1CCCCC1	89	1	90	1	57*
SMILES	PTEN del growth	PMI act satM6P	bCat KO growth	PMI act	L major viab
C(=C\c1ccccc1)/C=N/Nc1nc(N2CCOCC2)nc(N2CCOCC2)n1	100	1.1	98	1	0
Cc1ccccc1Nc1nnc(SCC(=O)N(C)C2CCS(=O)(=O)C2)s1 (configuration not stated)	95	1.2	90	1.2	42
Oc1ccc(N2CCN(c3nnnn3-c3ccccc3)CC2)cc1	.	0.6	.	0.8	7
COc1ccc(C2SCCN2C(=S)Nc2ccc(Cl)cc2)cc1 (configuration not stated)	89	0.9	82	0.8	41
Cn1c(-c2ccccc2)cnc1NCc1cc2c(cc1[N+](=O)[O-])OCO2	71	0.9	75	0.9	87*
CCOc1ccc(-c2nn(-c3ccccc3)cc2/C=C2\SC(=S)N(C3CCS(=O)(=O)C3)C2=O)cc1 (configuration not stated)	93	0.9	99	1	15
Cn1c(=O)c2c(nc(NCCNC(=O)c3ccco3)n2Cc2ccc(Cl)cc2Cl)n(C)c1=O	98	0.9	100	0.9	-2
CCOC(=O)c1cc(C(=O)OCC)cc(-n2c(C)cc(C(=O)CN3CCOCC3)c2C)c1	85	1	85	1	93*
COc1ccc(C=O)cc1OS(=O)(=O)c1ccccc1[N+](=O)[O-]	94	0.9	96	0.9	90*
COc1ccc(/C=C/C(=O)c2ccncc2)c2ccccc12	33	0.8	20	1	98*
Cc1ccc(NC(=O)CSc2nnc(-c3n[nH]c4ccccc34)n2-c2ccccc2)c(C)c1	53	1	62	0.9	53*
Cc1c(C(=O)Nc2nnc(SCc3ccccc3Cl)s2)cccc1[N+](=O)[O-]	84	1	81	1.1	74*
CCCCN(C(=O)c1ccc(Cl)c([N+](=O)[O-])c1)c1c(N)n(CCC)c(=O)[nH]c1=O	.	1	.	1.1	-2
COCCNCCCOc1ccc(C(C)(C)c2ccccc2)cc1	81	1.2	70	1.2	99*
COc1cccc(CN(C)CC(=O)Nc2cccc(S(N)(=O)=O)c2)c1OC	89	1	88	0.9	88*
O=C(Nc1ccc(O)cc1C(=O)O)c1cccs1	.	.	.	.	8
c1ccc2sc(NN=C3CCCCCC3)nc2c1	.	0.8	.	0.8	63*
CCN1CCN(c2cc(C)c3cc(NC(=S)N4CC(C)CC(C)C4)ccc3n2)CC1 (configuration not stated)	.	0.6	.	0.9	100*
COc1ccc(Cn2c(SCc3cc(C)ccc3C)nc3cc(OC)c(OC)cc3c2=N)cc1	1.4*	1.2	1.9*	1	101*
C/C(=N\NC(=O)c1ccccc1O)C1C(=O)c2ccccc2C1=O	5	1	4.0*	1	12
O=C1/C(=C/c2ccccc2)Oc2cc(OC(=O)N3CCOCC3)ccc21	80	1.1	80	1.1	74*
COc1ccc(OC)c(CN2CCN(c3ccccc3OC)CC2)c1	60	1	61	0.9	1
